Calls of active or inactive are those of the source. The calls are words filed in the database; no cut-off is given here.
System: HEK293
Assay: Inhibition of Wnt/beta-catenin (unknown origin) signaling pathway expressed in HEK293 cells assessed as inhibition of TCF4 transcriptional activity at 5 to 40 uM after 24 hrs by TOPflash reporter gene assay
Assay type: cell-based
Details: Homo sapiens
In short: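 HEK293 cells seeded at 1.5 × 10^4 per well and cotransfected (Lipofectamine 2000) with TOPflash luciferase reporter 0.1 μg, Renilla 0.005 μg for normalization, pcDNA β-catenin 0.02 μg and TCF4 expression vector 0.004 μg to activate Wnt; 24 h later treated with compound or solvent for 24 h; dual luciferase read-out, Renilla-normalized, relative to vehicle; triplicate.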

In the case of `COc1ccccc1/C=C/C=O`, the inhibition is reported as “Active”.
